Assay results gathered from unrelated publications.
Each line is one published result; the experiments were not run side by side.
ADORA3: Adenosine receptor A3 (ADORA3, Homo sapiens, UniProt P0DMS8)
Liver carboxylesterase: Liver carboxylesterase (Sus scrofa, UniProt Q29550)
DRD2: D(2) dopamine receptor (DRD2, Homo sapiens, UniProt P14416)

Structure (SMILES) | target | test | setting | Ki
CC(C)N1CCCn2c1nc1c2c(=O)n(C)c(=O)n1C | ADORA3 | ligand displacement, radioligand | cell membranes | > 10 µM
CCCCC[C@H](O)/C=C/[C@H]1C=CC(=O)[C@@H]1C/C=C\CCCC(=O)O | Liver carboxylesterase | enzyme activity, inhibitor, HPLC | pH 7.4 | 12 µM
CCCC(C)N1CCCn2c1nc1c2c(=O)n(C)c(=O)n1C (stereo not shown) | ADORA3 | ligand displacement, radioligand | cell membranes | > 10 µM
CC/C=C\C/C=C\C/C=C\C/C=C\C/C=C\C/C=C\CCC(=O)O | Liver carboxylesterase | enzyme activity, inhibitor, HPLC | pH 7.4 | 3.7 µM
Oc1ccc(CCC2=NCCN2CCc2ccccc2)cc1 | DRD2 | ligand displacement, radioligand |  | 0.794 µM
CNC(=O)[C@@]12C[C@@H]1[C@@H](n1cnc3c(NCc4cccc(C#CCCCCc5cn(C67CC8CC(CC(C8)C6)C7)nn5)c4)nc(Cl)nc31)[C@H](O)[C@@H]2O | ADORA3 | ligand displacement, radioligand | cell membranes | 0.0218 µM
O=C1c2ccccc2CCCN1CCCCN1CCN(c2ccccn2)CC1 | DRD2 | ligand displacement, radioligand |  | 0.209 µM
CCCCC[C@H](O)/C=C/C1=C(CCCCCCC(=O)O)C(=O)CC1 | Liver carboxylesterase | enzyme activity, inhibitor, HPLC | pH 7.4 | 16 µM
CC[C@H](C)[C@H](NC(=O)CN)C(=O)N[C@H](C(=O)N[C@@H](CC(N)=O)C(=O)N[C@H](C(=O)N[C@@H](CC(C)C)C(=O)N[C@@H](CCC(N)=O)C(=O)N[C@@H](CCCCN)C(=O)N[C@@H](Cc1ccc(O)cc1)C(=O)N[C@@H](Cc1ccc(O)cc1)C(=O)N[C@@H](CO)C(=O)N[C@@H](CCCNC(=N)N)C(=O)N[C@H](C(=O)N[C@@H](CCCNC(=N)N)C(=O)NCC(=O)NCC(=O)N[C@@H](CCCNC(=N)N)C(=O)N[C@H]1CSSC[C@@H](C(=O)N[C@@H](CO)C(=O)N[C@H](C(=O)N[C@@H](CCCNC(=N)N)C(=O)NCC(=O)N[C@@H](CCCNC(=N)N)C(=O)N[C@@H](CCCCN)C(=O)N[C@@H](CO)C(=O)N[C@@H](CO)C(=O)N[C@@H](CCCNC(=N)N)C(=O)N[C@@H](CCCNC(=N)N)C(=O)N[C@@H](CCCCN)C(=O)N[C@@H](CCCCN)C(N)=O)[C@@H](C)O)NC(=O)[C@H](CCCCN)NC(=O)CNC(=O)[C@H]([C@@H](C)CC)NC(=O)[C@H](CCC(N)=O)NC(=O)[C@H](CCC(=O)O)NC(=O)[C@H](CCC(=O)O)NC(=O)[C@H](CCCCN)NC(=O)[C@@H]2CCCN2C(=O)[C@H](CC(C)C)NC(=O)[C@H](CO)NC(=O)[C@H](CO)NC(=O)[C@H](CC(C)C)NC(=O)[C@H](C(C)C)NC(=O)[C@H](C)NC1=O)C(C)C)[C@@H](C)O)[C@@H](C)CC | Melanocyte-stimulating hormone receptor (MC1R, Homo sapiens, UniProt Q01726) | ligand displacement in cells |  | 0.373 µM
COc1cccc(CCC2=NCCN2CCc2ccccc2)c1 | DRD2 | ligand displacement, radioligand |  | > 10 µM
COc1ccc2c(c1)C(=O)N(CCN1CCN(c3ccccc3OC)CC1)C2 | DRD2 | ligand displacement, radioligand |  | 1.65 µM
CCN1CCCn2c1nc1c2c(=O)n(C)c(=O)n1C | ADORA3 | ligand displacement, radioligand | cell membranes | > 10 µM
CCCC[C@H](NC(=O)[C@H](CO)NC(=O)[C@H](Cc1ccc(O)cc1)NC(=O)[C@H](CO)NC(C)=O)C(=O)N[C@@H](CCC(=O)O)C(=O)N[C@@H](Cc1c[nH]cn1)C(=O)N[C@@H](C)C(=O)N[C@@H](CCCNC(=N)N)C(=O)N[C@@H](Cc1c[nH]c2ccccc12)C(=O)NCC(=O)N[C@@H](CCCCN)C(=O)N1CCC[C@H]1C(=O)N[C@H](C(=O)NCC(=O)N[C@@H](CCCCN)C(=O)N[C@@H](CCCCN)C(=O)N[C@@H](CCCNC(=N)N)C(N)=O)C(C)C | Melanocortin receptor 3 (MC3R, Homo sapiens, UniProt P41968) | ligand displacement in cells, radioligand |  | > 1 µM
NCCCC[C@H](NC(=O)[C@@H]1CCCN1C(=O)[C@@H]1CSSC[C@H](NC(=O)CNC(=O)CNC(=O)CN)C(=O)N[C@@H](Cc2ccc(O)cc2)C(=O)N[C@@H](Cc2ccccc2)C(=O)N[C@@H](CCC(N)=O)C(=O)N[C@@H](CC(N)=O)C(=O)N1)C(=O)NCC(N)=O | Vasopressin V2 receptor (AVPR2, Homo sapiens, UniProt P30518) | ligand displacement, radioligand | cell membranes | 6.9 µM
CCCCN1CCCn2c1nc1c2c(=O)n(C)c(=O)n1C | ADORA3 | ligand displacement, radioligand | cell membranes | > 10 µM
CCNC(=O)[C@H]1O[C@@H](n2cnc3c(N)nc(NN=CC4CCC=CO4)nc32)[C@H](O)[C@@H]1O (stereo partly shown) | ADORA3 | ligand displacement, radioligand |  | 0.00632 µM
CC(C)CN1CCCn2c1nc1c2c(=O)n(C)c(=O)n1C | ADORA3 | ligand displacement, radioligand | cell membranes | > 10 µM
OC[C@H]1OC(O)[C@H](O)[C@@H](O)[C@H]1O (stereo partly shown) | Alpha-galactosidase A (GLA, Homo sapiens, UniProt P06280) | enzyme activity, inhibitor |  | 16000 µM
CCCCN1CCC(COC(=O)c2ccc(N)c(OCF)c2)CC1 | 5-hydroxytryptamine receptor 1E (HTR1E, Homo sapiens, UniProt P28566) | cell-free assay, radioligand |  | > 10 µM
